Measured values published in ChEMBL document CHEMBL4689842, “EUbOPEN Chemogenomics Library wave 1” (2021).

System: Fibroblast
Experiment: Multiplex assay against human fibroblast
Type: toxicity, cell-based
Method in brief: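 Compound was added to live cells that had been stained at seeding with Hoechst33342, BioTracker Green Microtubule Cytoskeleton Dye, MitoTracker Red and Annexin V Alexa Fluor 680, and imaging followed on a CQ1 microscope at 37°C and 5% CO2. CellPathfinder machine-learning gating divided cells into Hoechst high-intensity objects or normal cells, normal cells into healthy, pyknosed or fragmented nuclei, and pyknosed cells into mitotic or apoptotic. Tubulin, mitochondrial-mass and membrane-permeability phenotypes are per cents of healthy-nucleus cells.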

[1] = 12 h, 1 µM, compound concentration 1 uM, replicate 1
[2] = 12 h, 1 µM, compound concentration 1 uM, replicate 2
[3] = 12 h, 10 µM, compound concentration 10 uM, replicate 1
[4] = 12 h, 10 µM, compound concentration 10 uM, replicate 2
[5] = 24 h, 1 µM, compound concentration 1 uM, replicate 1
[6] = 24 h, 1 µM, compound concentration 1 uM, replicate 2
[7] = 24 h, 10 µM, compound concentration 10 uM, replicate 1
[8] = 24 h, 10 µM, compound concentration 10 uM, replicate 2
[9] = 48 h, 1 µM, compound concentration 1 uM, replicate 1
[10] = 48 h, 1 µM, compound concentration 1 uM, replicate 2
[11] = 48 h, 10 µM, compound concentration 10 uM, replicate 1
[12] = 48 h, 10 µM, compound concentration 10 uM, replicate 2

Compound: Cc1ccc(C(=O)Nc2cccc(C(F)(F)F)c2)cc1Nc1nc(-c2cccnc2)nc2c1cnn2C
- Population Apoptotic (%) [1]: 61%
- Population Fragmented Nuclei (%) [1]: 34%
- Population Healthy Nuclei (%) [1]: 29%
- Population Hoechst High Intensity Objects (%) [1]: 10%
- Population Membrane Permeable-Phenotype (%) [1]: 28%
- Population Mitochondria Different-Phenotype (%) [1]: 3%
- Population Mitotic Cells (%) [1]: 38%
- Population Normal (%) [1]: 89%
- Population Pyknosed Nuclei (%) [1]: 35%
- Population Tubulin-Different-Phenotype (%) [1]: 53%
- Total Cell Count [1]: 122
- Population Apoptotic (%) [2]: 50%
- Population Fragmented Nuclei (%) [2]: 14%
- Population Healthy Nuclei (%) [2]: 73%
- Population Hoechst High Intensity Objects (%) [2]: 3%
- Population Membrane Permeable-Phenotype (%) [2]: 6%
- Population Mitochondria Different-Phenotype (%) [2]: 25%
- Population Mitotic Cells (%) [2]: 50%
- Population Normal (%) [2]: 96%
- Population Pyknosed Nuclei (%) [2]: 12%
- Population Tubulin-Different-Phenotype (%) [2]: 14%
- Total Cell Count [2]: 101
- Population Apoptotic (%) [3]: 65%
- Population Fragmented Nuclei (%) [3]: 24%
- Population Healthy Nuclei (%) [3]: 33%
- Population Hoechst High Intensity Objects (%) [3]: 13%
- Population Membrane Permeable-Phenotype (%) [3]: 34%
- Population Mitochondria Different-Phenotype (%) [3]: 37%
- Population Mitotic Cells (%) [3]: 34%
- Population Normal (%) [3]: 86%
- Population Pyknosed Nuclei (%) [3]: 41%
- Population Tubulin-Different-Phenotype (%) [3]: 88%
- Total Cell Count [3]: 121
- Population Apoptotic (%) [4]: 61%
- Population Fragmented Nuclei (%) [4]: 18%
- Population Healthy Nuclei (%) [4]: 42%
- Population Hoechst High Intensity Objects (%) [4]: 8%
- Population Membrane Permeable-Phenotype (%) [4]: 78%
- Population Mitochondria Different-Phenotype (%) [4]: 92%
- Population Mitotic Cells (%) [4]: 38%
- Population Normal (%) [4]: 91%
- Population Pyknosed Nuclei (%) [4]: 39%
- Population Tubulin-Different-Phenotype (%) [4]: 100%
- Total Cell Count [4]: 66
- Population Apoptotic (%) [5]: 66%
- Population Fragmented Nuclei (%) [5]: 40%
- Population Healthy Nuclei (%) [5]: 41%
- Population Hoechst High Intensity Objects (%) [5]: 14%
- Population Membrane Permeable-Phenotype (%) [5]: 19%
- Population Mitochondria Different-Phenotype (%) [5]: 5%
- Population Mitotic Cells (%) [5]: 33%
- Population Normal (%) [5]: 85%
- Population Pyknosed Nuclei (%) [5]: 17%
- Population Tubulin-Different-Phenotype (%) [5]: 43%
- Total Cell Count [5]: 142
- Population Apoptotic (%) [6]: 27%
- Population Fragmented Nuclei (%) [6]: 12%
- Population Healthy Nuclei (%) [6]: 72%
- Population Hoechst High Intensity Objects (%) [6]: 3%
- Population Membrane Permeable-Phenotype (%) [6]: 7%
- Population Mitochondria Different-Phenotype (%) [6]: 29%
- Population Mitotic Cells (%) [6]: 72%
- Population Normal (%) [6]: 96%
- Population Pyknosed Nuclei (%) [6]: 14%
- Population Tubulin-Different-Phenotype (%) [6]: 16%
- Total Cell Count [6]: 101
- Population Apoptotic (%) [7]: 85%
- Population Fragmented Nuclei (%) [7]: 27%
- Population Healthy Nuclei (%) [7]: 34%
- Population Hoechst High Intensity Objects (%) [7]: 10%
- Population Membrane Permeable-Phenotype (%) [7]: 42%
- Population Mitochondria Different-Phenotype (%) [7]: 44%
- Population Mitotic Cells (%) [7]: 14%
- Population Normal (%) [7]: 89%
- Population Pyknosed Nuclei (%) [7]: 37%
- Population Tubulin-Different-Phenotype (%) [7]: 81%
- Total Cell Count [7]: 124
- Population Apoptotic (%) [8]: 90%
- Population Fragmented Nuclei (%) [8]: 26%
- Population Healthy Nuclei (%) [8]: 11%
- Population Hoechst High Intensity Objects (%) [8]: 20%
- Population Membrane Permeable-Phenotype (%) [8]: 100%
- Population Mitochondria Different-Phenotype (%) [8]: 75%
- Population Mitotic Cells (%) [8]: 9%
- Population Normal (%) [8]: 79%
- Population Pyknosed Nuclei (%) [8]: 61%
- Population Tubulin-Different-Phenotype (%) [8]: 100%
- Total Cell Count [8]: 77
- Population Apoptotic (%) [9]: 42%
- Population Fragmented Nuclei (%) [9]: 59%
- Population Healthy Nuclei (%) [9]: 36%
- Population Hoechst High Intensity Objects (%) [9]: 23%
- Population Membrane Permeable-Phenotype (%) [9]: 15%
- Population Mitochondria Different-Phenotype (%) [9]: 0%
- Population Mitotic Cells (%) [9]: 57%
- Population Normal (%) [9]: 76%
- Population Pyknosed Nuclei (%) [9]: 4%
- Population Tubulin-Different-Phenotype (%) [9]: 59%
- Total Cell Count [9]: 189
- Population Apoptotic (%) [10]: 75%
- Population Fragmented Nuclei (%) [10]: 65%
- Population Healthy Nuclei (%) [10]: 32%
- Population Hoechst High Intensity Objects (%) [10]: 22%
- Population Membrane Permeable-Phenotype (%) [10]: 12%
- Population Mitochondria Different-Phenotype (%) [10]: 3%
- Population Mitotic Cells (%) [10]: 25%
- Population Normal (%) [10]: 77%
- Population Pyknosed Nuclei (%) [10]: 2%
- Population Tubulin-Different-Phenotype (%) [10]: 63%
- Total Cell Count [10]: 231
- Population Apoptotic (%) [11]: 66%
- Population Fragmented Nuclei (%) [11]: 45%
- Population Healthy Nuclei (%) [11]: 38%
- Population Hoechst High Intensity Objects (%) [11]: 21%
- Population Membrane Permeable-Phenotype (%) [11]: 40%
- Population Mitochondria Different-Phenotype (%) [11]: 18%
- Population Mitotic Cells (%) [11]: 33%
- Population Normal (%) [11]: 78%
- Population Pyknosed Nuclei (%) [11]: 16%
- Population Tubulin-Different-Phenotype (%) [11]: 88%
- Total Cell Count [11]: 165
- Population Apoptotic (%) [12]: 60%
- Population Fragmented Nuclei (%) [12]: 56%
- Population Hoechst High Intensity Objects (%) [12]: 25%
- Population Membrane Permeable-Phenotype (%) [12]: 14%
- Population Mitochondria Different-Phenotype (%) [12]: 64%
- Population Mitotic Cells (%) [12]: 40%
- Population Normal (%) [12]: 74%
- Population Pyknosed Nuclei (%) [12]: 4%
- Population Tubulin-Different-Phenotype (%) [12]: 95%
- Total Cell Count [12]: 146
